Only some compounds are listed: those with a hit (about 5.6% of all), similar ones and a draw of the others.
CHOP inh: CHOP inhibition in unfolded protein response | inhibition, % at 10 µM | CHO-K1 CHOP-promoter luciferase, tunicamycin-induced, 15-18 h | 220,000 tested, 3.8% active;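 active = compounds that reduced the stress-induced luciferase reporter signal by more than about 70% of percent inhibition, limit read from the data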
UPR XBP1 act: adaptive UPR (XBP1) activation. CHO-XBP1 luciferase reporter, IRE1-XBP1 UPR activation, luminescence; percent of tunicamycin response, DMSO as zero. activation, % at 20 µM. 330,000 tested, 0.33% active;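 active = versus positive control, 20 µM dose yields 30% or more activation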
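Assay system: IRE1-XBP1 luciferase reporter CHO line. Input: 1000 cells/well. Buffer or medium: F12 with 10% serum. Doses: 20 µM, 1% DMSO. Times: overnight seeding at 37 °C, 6 h compound treatment at 37 °C. Technique: Steady-Glo luciferase glow luminescence, 10 min after reagent addition.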
aDG glyco act: alpha-DG glycosylation activation | activation, % at 10 µM | 360,000 tested, 0.22% active | Pro5-aDG cells, alpha-DG glycosylation AlphaScreen (IIH6); 0% Pro5, 100% B10-LARGE cell signal | AID 624168;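 active = activation of at least 8% versus controls, or a plate z-score of at least 8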;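 also: Pro5 are CHO cells carrying HIG-tagged alpha-DG that lacks glycosylation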
GRIN3A LBD mod: NR3A (human) ligand-binding domain modulation. NR3A LBD differential scanning fluorimetry, Tm shift; 0% = protein alone, 100% = glycine-bound protein. Tm shift relative to glycine control, % at 25 µM. 340,000 tested, 2.5% active;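 active = melting temperature shift of at least 10% of the positive control shift, at one fixed dose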
CHOP UPR activ: activators of apoptotic arm of unfolded protein response (CHOP) | activation, % at 10 µM | CHO-CHOP luciferase reporter, UPR activation, luminescence; percent of tunicamycin response over DMSO baseline | 330,000 tested, 0.34% active;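 active = at 10 µM dose, activation of 40% or more, normalized to positive control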
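System: CHO CHOP reporter cells. Amount: 500 cells per well. Buffer or medium: F12 medium, 10% FBS. Compound dosing: one dose, 10 µM in 0.5% DMSO. Incubation: 6 h compound exposure at 37 °C after overnight seeding. Technique: Steady-Glo luciferase luminescence. Benchmarks: tunicamycin and DMSO controls.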
MPTP block: permeability transition pore inhibition; isolated mouse mitochondria, Ca2+ swelling absorbance, 30 min; inhibition, % at 10 µM; 360,000 tested, 1.4% active; AID 602449;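 active = inhibition of 50% or more, scaled per plate between neutral and stimulator controls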
Of the large screens only hits and unclear results are named; the others gave an inactive call.

CC(=O)Nc1nc(C)c(-c2csc(Nc3cccc([N+](=O)[O-])c3)n2)s1	CHOP inh 94.8
COc1ccc(NC(=O)CSc2nccn2Cc2ccco2)cc1OC	none (no result: CHOP inh)
Cc1nnc(NC(=O)CC(NC(=O)C(F)(F)F)c2ccccc2)s1 (stereo not given)	none
CCOc1ccccc1N(C(=O)CNC(=O)c1ccco1)C(C(=O)NC(C)(C)C)c1ccncc1 (stereo not given)	GRIN3A LBD mod 395.4
COc1ccc(C(=O)N2CCCC(Nc3ccc(F)cc3)C2)cc1F (stereo not given)	none (no result: CHOP inh)
Cc1ccc(NC(=O)COC(=O)C2CC(=O)N(Cc3ccccc3)C2)cc1S(=O)(=O)N(C)C (stereo not given)	none
O=C(NNC(=S)Nc1ccc(F)cc1)C1CC1c1ccc(Cl)cc1 (stereo not given)	none
CSc1ccc(/C=C/C(=O)Nc2ccccc2)cc1	CHOP inh 84, GRIN3A LBD mod 21
COc1cccc(C2Nc3cc(Cl)c(S(N)(=O)=O)cc3S(=O)(=O)N2)c1 (stereo not given)	GRIN3A LBD mod 11
COC(=O)c1ccc(C(=O)Nc2ccc3nc(-c4ccncc4)[nH]c3c2)cc1	GRIN3A LBD mod 15 (no result: CHOP inh)
S=C(c1ccc(-c2cc(Cl)ccc2Cl)o1)N1CCOCC1	CHOP inh 70.2
CC(=O)Nc1ccc2c(c1)Cc1cc(N3C(=O)C=CC3=O)ccc1-2	GRIN3A LBD mod 24 (no result: CHOP inh, UPR XBP1 act, CHOP UPR activ)
O=C(Nc1ccc2nc(-c3ccc4nc[nH]c4c3)[nH]c2c1)c1cccs1	GRIN3A LBD mod 28.9
CCOc1ccc(OCCC(=O)N(CC)CC(=O)NCc2cccs2)cc1	none (no result: CHOP inh)
Cn1c(SCC(=O)Nc2cccc(F)c2)nc2c([nH]c3ccccc32)c1=O	GRIN3A LBD mod 29
Cc1ccc(S(=O)(=O)CCC(=O)OCC(=O)NC(C)c2ccccc2)cc1 (stereo not given)	none (no result: CHOP inh)
CCSCC1COC(c2cccn2Cc2ccc(C)cc2)=N1 (stereo not given)	CHOP inh 76
CC(C)c1ccc(NC2CCCN(C(=O)c3cnsn3)C2)cc1 (stereo not given)	none (no result: CHOP inh)
CCOC(=O)c1sc(Nc2nc3c(OC)cccc3s2)cc1C	GRIN3A LBD mod 22
Cc1ccc2nc(-c3ccc(NC(=O)C(C)N4C(=O)c5ccccc5C4=O)cc3)sc2c1 (stereo not given)	GRIN3A LBD mod 15.9
CCN1CCN(CCNC(=O)c2ccc3c(c2)N(Cc2ccc(F)cc2)C(=O)/C(=C/c2ccccc2)S3)CC1	CHOP inh 107
COc1cc(CN2CCCC(CO)(Cc3ccccc3C)C2)cc2c1OCO2 (stereo not given)	none
CCc1ccc(N2CC(C(=O)Nc3ccccc3N3CCCC3)CC2=O)cc1 (stereo not given)	none (no result: CHOP inh, UPR XBP1 act, GRIN3A LBD mod, CHOP UPR activ)
CCN1/C(=C/C=C/c2oc3ccc(-c4ccccc4)cc3[n+]2CC)Oc2ccc(-c3ccccc3)cc21	CHOP inh 108, GRIN3A LBD mod 60
Fc1ccc2nc(N3CCOCC3)sc2c1	none
COc1ccc(N2CCN(C(c3ccccc3)c3nnnn3C(C)(C)C)CC2)cc1 (stereo not given)	none (no result: CHOP inh, UPR XBP1 act, GRIN3A LBD mod, CHOP UPR activ)
Cc1nn(Cc2ccc(Cl)c(Cl)c2)c(C)c1NC(=O)c1cc(-c2ccco2)on1	CHOP inh 87
Cc1ccccc1N(CC(=O)NCC1CCCO1)C(=O)CCC(=O)Nc1nccs1 (stereo not given)	none (no result: CHOP inh)
Cc1ccc(CNC(=O)COC(=O)C2CC2)cc1	none (no result: CHOP inh)
CCn1c(=NC(=O)CS(=O)(=O)c2ccc(C)cc2)sc2cccc(OC)c21	none (no result: CHOP inh)
CCOC(=O)COc1ccc2ccccc2c1/C=C/[N+](=O)[O-]	CHOP inh 109 (no result: UPR XBP1 act, CHOP UPR activ)
Cc1nc(CSc2ccc(Cl)cc2)cc(NCc2ccccc2)n1	CHOP inh 91
CN1CC(c2ccccn2)C2(SC(=S)N(Cc3ccccc3)C2=O)C12C(=O)Nc1ccccc12 (stereo not given)	none
COc1ccccc1CNC(=O)CCNS(=O)(=O)c1ccc2[nH]c(=O)oc2c1	none (no result: CHOP inh)
CC[C@]1(C(=O)OC)[C@H]2C(=O)N(Cc3ccccc3)C(=O)[C@H]2[C@H]2CN=C(SC)N21	none (no result: CHOP inh)
O=C1C=CC(=O)N1c1ccc2c(c1)Cc1cc(F)ccc1-2	none (no result: CHOP inh, UPR XBP1 act, CHOP UPR activ)
COc1ccc(C(=O)Nc2nc(C)c3cc4c(cc3n2)OCO4)cc1	CHOP inh 72
CCN(C(=O)c1cc2c(=O)[nH]c3ccc(C)cc3c2s1)c1ccccc1C	CHOP inh 96
OCCN(Cc1ccccc1)Cc1ccc(C(F)(F)F)cc1	CHOP inh 91.4
COc1ccc(Sc2cc(C(F)(F)F)nc(-c3ccccn3)n2)cc1	CHOP inh 83
COC(=O)c1cccc(S(=O)(=O)N2CCC(NC(=O)NC34CC5CC(CC(C5)C3)C4)CC2)c1	none
Cn1c(=O)c2c(-c3ccccc3)n(-c3cc(Cl)c([N+](=O)[O-])cc3O)cc2n(C)c1=O	none (no result: CHOP inh, UPR XBP1 act, GRIN3A LBD mod, CHOP UPR activ)
CCOC(=O)C1(C)CCN1C(=O)c1cc(OC)ccc1Br (stereo not given)	none (no result: CHOP inh, UPR XBP1 act, GRIN3A LBD mod, CHOP UPR activ)
O=C(NC1CC1)c1cc2c(s1)-c1ccccc1OC2	none (no result: CHOP inh)
Cc1cccc(NC(=O)c2c(O)c3ccccc3n(C)c2=O)c1	none (no result: CHOP inh)
CSCSC1=C(C#N)C(c2ccc(Cl)cc2)C(C(C)=O)=C(C)N1 (stereo not given)	none (no result: aDG glyco act, GRIN3A LBD mod, MPTP block)
CC(=O)OCCN1C(=O)c2cccnc2C1=O	GRIN3A LBD mod 13
O=P(c1ccccc1)(c1ccccc1)c1ccccc1C(Br)Br	none (no result: CHOP inh, UPR XBP1 act, GRIN3A LBD mod, CHOP UPR activ)
CCC1CCCCN1c1cc(C)nc2cc(-c3cccc(C)c3)nn12 (stereo not given)	CHOP inh 87.1
CN1CCN(S(=O)(=O)c2ccc(NC(=O)Cc3ccc([N+](=O)[O-])cc3)cc2)CC1	none (no result: CHOP inh)
O=C(Nc1ccc2nc(-c3ccccc3)[nH]c2c1)c1cccs1	GRIN3A LBD mod 29.6 (no result: CHOP inh)
Cc1c(/C=N\NC(=O)C2COc3ccc(C(C)(C)C)cc3O2)c2ccccc2n1C (stereo not given)	CHOP inh 76, GRIN3A LBD mod 10
Cc1cc(C)cc(C(=O)N(CCc2ccccc2)C2CC3CCC(C2)N3C)c1 (stereo not given)	none (no result: CHOP inh)
CCOc1ccc(S(=O)(=O)Nc2nc3ccccc3nc2Nc2ccc(N3CCOCC3)cc2)cc1	GRIN3A LBD mod 15
CCOC(=O)N1CCN(C2CCCN(C(=O)c3cccc(Cl)c3)C2)CC1 (stereo not given)	none (no result: CHOP inh)
O=[N+]([O-])c1ccc(NN=Cc2ccc(O)cc2)nc1	GRIN3A LBD mod 25.7 (no result: CHOP inh, UPR XBP1 act, CHOP UPR activ)
CC(=O)Nc1ccc(S(=O)(=O)Nc2nc3ccccc3nc2Nc2ccc(S(N)(=O)=O)cc2)cc1	GRIN3A LBD mod 27
O=c1[nH]nc(Cc2ccccc2)c2ccccc12	none
CCC(=O)Nc1ccc(NC(=S)NC(=O)/C=C/c2ccccc2)cc1	CHOP inh 92, GRIN3A LBD mod 15
C/C(=N/NC(=O)CNC(=O)c1cccs1)c1ccc(Cl)cc1	GRIN3A LBD mod 21 (no result: CHOP inh)
Cc1cccc(-c2cc(C(=O)Nc3sc(C)c(C)c3C(N)=O)c3ccccc3n2)c1	GRIN3A LBD mod 15
